According to ChEMBL document CHEMBL4038284, “Synthesis of novel quinoline-based 4,5-dihydro-1H-pyrazoles as potential anticancer, antifungal, antibacterial and antiprotozoal agents” (Eur J Med Chem, 2017):
≈ marks a conversion by molar mass, not a printed value.

Legend:
Klebsiella pneumoniae [1] = experiment: Antibacterial activity against ESBL positive Klebsiella pneumoniae ATCC 700603 after 24 hrs by resazurin dye based microdilution assay; assay type: functional; settings: Klebsiella pneumoniae, 700603, 24 h
In short: (§1)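 MIC taken as the lowest concentration giving visible inhibition and/or by resazurin (1 mg/mL). Gentamicin was the control. Run in duplicate, repeated at least three times.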

Klebsiella pneumoniae [2] = experiment: Antibacterial activity against carbapenemase positive Klebsiella pneumoniae BAA 1705 after 24 hrs by resazurin dye based microdilution assay; assay type: functional; settings: BAA 1705, 24 h; in short: as §1
Leishmania panamensis = experiment: Antileshmanial activity against EpiR/GFP fused Leishmania panamensis MHOM/CO/87/UA140 intracellular amastigotes infected in human […] cells after 72 hrs by flow cytometric method; assay type: functional, cell-based; settings: MHOM/CO/87/UA140, 72 h
In short: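 PMA-treated U-937 cells (3 × 10^5 cells/mL) infected with stationary-phase GFP L. panamensis promastigotes (15:1), 3 h at 34 °C, then washed. After 24 h, compounds added at 50, 12.5, 3.125 and 0.78 µg/mL for 72 h at 37 °C. EC50 by Probit; triplicate, two experiments.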

Candida albicans [3] = experiment: Antifungal activity against Candida albicans ATCC 10231 incubated for 48 hrs under dark condition by broth microdilution method; assay type: functional; settings: ATCC 10231, 48 h
In short: (§2)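 CLSI M27-A3 broth microdilution in RPMI-1640, DMSO ≤1%, compounds at 250-0.98 µg/mL final. Inoculum 1-5 × 10^3 CFU/mL. Incubated 48 h at 30 °C in a moist dark chamber, read at OD405. MIC80 and MIC50 taken from % inhibition dose-response curves (mean ± SEM, triplicate). Amphotericin B was the positive control.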

Cryptococcus neoformans [4] = experiment: Antifungal activity against Cryptococcus neoformans ATCC 32264 incubated for 48 hrs under dark condition by broth microdilution method; assay type: functional; settings: ATCC 32264, 48 h; in short: as §2
Candida albicans [5] = experiment: Growth inhibition of Candida albicans ATCC 10231 at 250 ug/ml incubated for 48 hrs under dark condition by broth microdilution method relative to control; assay type: functional; settings: ATCC 10231, 48 h, read-out: GI
In short: (§3)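 CLSI M27-A3 broth microdilution in RPMI-1640, DMSO ≤1%. Inoculum 1-5 × 10^3 CFU/mL. Incubated 48 h at 30 °C, dark. % inhibition = 100 − (OD405 test − sterility control)/(OD405 growth control − sterility control), with growth and sterility control wells. Triplicate.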

Candida albicans [6] = experiment: Growth inhibition of Candida albicans ATCC 10231 at 125 ug/ml incubated for 48 hrs under dark condition by broth microdilution method relative to control; assay type: functional; settings: ATCC 10231, 48 h, read-out: GI; in short: as §3
Candida albicans [7] = experiment: Growth inhibition of Candida albicans ATCC 10231 at 62.5 ug/ml incubated for 48 hrs under dark condition by broth microdilution method relative to control; assay type: functional; settings: ATCC 10231, 48 h, read-out: GI; in short: as §3
Candida albicans [8] = experiment: Growth inhibition of Candida albicans ATCC 10231 at 31.25 ug/ml incubated for 48 hrs under dark condition by broth microdilution method relative to control; assay type: functional; settings: ATCC 10231, 48 h, read-out: GI; in short: as §3
Candida albicans [9] = experiment: Growth inhibition of Candida albicans ATCC 10231 at 15.62 ug/ml incubated for 48 hrs under dark condition by broth microdilution method relative to control; assay type: functional; settings: ATCC 10231, 48 h, read-out: GI; in short: as §3
Candida albicans [10] = experiment: Growth inhibition of Candida albicans ATCC 10231 at 7.8 ug/ml incubated for 48 hrs under dark condition by broth microdilution method relative to control; assay type: functional; settings: ATCC 10231, 48 h, read-out: GI; in short: as §3
Candida albicans [11] = experiment: Growth inhibition of Candida albicans ATCC 10231 at 3.4 ug/ml incubated for 48 hrs under dark condition by broth microdilution method relative to control; assay type: functional; settings: ATCC 10231, 48 h, read-out: GI
Cryptococcus neoformans [12] = experiment: Growth inhibition of Cryptococcus neoformans ATCC 32264 at 250 ug/ml incubated for 48 hrs under dark condition by broth microdilution method relative to control; assay type: functional; settings: ATCC 32264, 48 h, read-out: GI; in short: as §3
Cryptococcus neoformans [13] = experiment: Growth inhibition of Cryptococcus neoformans ATCC 32264 at 125 ug/ml incubated for 48 hrs under dark condition by broth microdilution method relative to control; assay type: functional; settings: ATCC 32264, 48 h, read-out: GI; in short: as §3
Cryptococcus neoformans [14] = experiment: Growth inhibition of Cryptococcus neoformans ATCC 32264 at 62.5 ug/ml incubated for 48 hrs under dark condition by broth microdilution method relative to control; assay type: functional; settings: ATCC 32264, 48 h, read-out: GI; in short: as §3
Cryptococcus neoformans [15] = experiment: Growth inhibition of Cryptococcus neoformans ATCC 32264 at 31.25 ug/ml incubated for 48 hrs under dark condition by broth microdilution method relative to control; assay type: functional; settings: ATCC 32264, 48 h, read-out: GI; in short: as §3
Cryptococcus neoformans [16] = experiment: Growth inhibition of Cryptococcus neoformans ATCC 32264 at 15.62 ug/ml incubated for 48 hrs under dark condition by broth microdilution method relative to control; assay type: functional; settings: ATCC 32264, 48 h, read-out: GI; in short: as §3
Cryptococcus neoformans [17] = experiment: Growth inhibition of Cryptococcus neoformans ATCC 32264 at 7.8 ug/ml incubated for 48 hrs under dark condition by broth microdilution method relative to control; assay type: functional; settings: ATCC 32264, 48 h, read-out: GI; in short: as §3
Cryptococcus neoformans [18] = experiment: Growth inhibition of Cryptococcus neoformans ATCC 32264 at 3.4 ug/ml incubated for 48 hrs under dark condition by broth microdilution method relative to control; assay type: functional; settings: ATCC 32264, 48 h, read-out: GI
Staphylococcus aureus [19] = experiment: Antibacterial activity against methicillin-sensitive Staphylococcus aureus ATCC 25923 after 24 hrs by resazurin dye based microdilution assay; assay type: functional; settings: ATCC 25923, 24 h; in short: as §1
Staphylococcus aureus [20] = experiment: Antibacterial activity against methicillin-resistant Staphylococcus aureus ATCC 43300 after 24 hrs by resazurin dye based microdilution assay; assay type: functional; settings: ATCC 43300, 24 h
In short: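 Broth microdilution in Mueller Hinton broth, inoculum 5 × 10^5 – 8 × 10^5. Compound stocks diluted in MHB with 5% DMSO and 0.1% Tween 80. Incubation 24 h at 35-37 °C. MIC is the lowest concentration with visible growth inhibition and/or by resazurin (1 mg/mL) read-out. Gentamicin as control. Run in duplicate, replicated at least three times.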

Staphylococcus aureus [21] = experiment: Antibacterial activity against vancomycin-intermediate Staphylococcus aureus after 24 hrs by resazurin dye based microdilution assay; assay type: functional; in short: as §1
Escherichia coli = experiment: Antibacterial activity against Escherichia coli ATCC 25922 after 24 hrs by resazurin dye based microdilution assay; assay type: functional; settings: ATCC 25922, 24 h; in short: as §1
Pseudomonas aeruginosa = experiment: Antibacterial activity against Pseudomonas aeruginosa ATCC 27853 after 24 hrs by resazurin dye based microdilution assay; assay type: functional; settings: ATCC 27853, 24 h; in short: as §1
Neisseria gonorrhoeae = experiment: Antibacterial activity against beta lactamase positive Neisseria gonorrhoeae ATCC 31426 by oxidase test; assay type: functional
In short: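 Agar dilution MIC on GC agar with 1% isovitalex containing increasing compound concentrations. Plates inoculated with about 1×10^4 CFU (5 µL). MIC is the lowest concentration that inhibited growth, with growth confirmed by oxidase test. Run in duplicate, repeated at least three times.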

Plasmodium falciparum = experiment: Antiplasmodial activity against chloroquine-sensitive Plasmodium falciparum 3D7 assessed as reduction in parasitic LDH activity after 48 hrs by Malstat reagent based […] method; assay type: functional; settings: 3D7, 48 h
In short: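 Unsynchronized P. falciparum 3D7 at 0.5% parasitemia and 1% hematocrit in RPMI with 3% Albumax II. Exposed to 100, 25, 6.25 and 1.56 µg/mL for 48 h at 37 °C under 90% N2/5% CO2/5% O2. After three freeze-thaw cycles, LDH measured with Malstat and NBT/PES, 1 h in the dark, read at 650 nm. IC50 by Probit; triplicate, ≥2 experiments.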

U-937 = experiment: Cytotoxicity against human U937 cells after 72 hrs by MTT assay; assay type: cell-based; settings: u-937, 72 h
In short: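 Exponentially growing U-937 at 1 × 10^5 cells/mL in RPMI-1640 with 10% FBS were exposed to 200, 50, 12.5 and 3.125 µg/mL for 72 h at 37 °C, 5% CO2. MTT for 3 h, stopped with isopropanol/SDS, formazan read at 570 nm, blank-corrected. LC50 by Probit from % viability against untreated cells. Triplicate, at least two independent experiments.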

Trypanosoma cruzi = experiment: Antitrypanosomal activity against Trypanosoma cruzi Tulahuen intracellular amastigote harboring LacZ infected in human U937 cells after 72 hrs by CPRG/Nonidet reagent based spectrophotometric method; assay type: functional, cell-based; settings: U-937, 72 h
In short: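 U-937 cells at 2.5 × 10^5 cells/mL in RPMI-1640 with 10% serum and 0.1 µg/mL PMA were infected with β-galactosidase-transfected Tulahuen epimastigotes at 5 parasites per cell. Infected cells were exposed to 50, 12.5, 3.125 and 0.78 µg/mL for 72 h. CPRG (100 uM) and 0.1% Nonidet P-40 were added for 3 h, read at 570 nm. EC50 by Probit. Triplicate, at least two experiments; benznidazole as reference.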

Compound	MIC (Klebsiella pneumoniae [1])	MIC (Klebsiella pneumoniae [2])	EC50 (Leishmania panamensis)	MIC50 (Candida albicans [3])	MIC80 (Candida albicans [3])	MIC50 (Cryptococcus neoformans [4])	MIC80 (Cryptococcus neoformans [4])	inhibition of growth at 250 µg/mL (Candida albicans [5])	inhibition of growth at 125 µg/mL (Candida albicans [6])	inhibition of growth at 62.5 µg/mL (Candida albicans [7])	inhibition of growth at 31.25 µg/mL (Candida albicans [8])	inhibition of growth at 15.62 µg/mL (Candida albicans [9])	inhibition of growth at 7.8 µg/mL (Candida albicans [10])	inhibition of growth at 3.4 µg/mL (Candida albicans [11])	inhibition of growth at 250 µg/mL (Cryptococcus neoformans [12])	inhibition of growth at 125 µg/mL (Cryptococcus neoformans [13])	inhibition of growth at 62.5 µg/mL (Cryptococcus neoformans [14])	inhibition of growth at 31.25 µg/mL (Cryptococcus neoformans [15])	inhibition of growth at 15.62 µg/mL (Cryptococcus neoformans [16])	inhibition of growth at 7.8 µg/mL (Cryptococcus neoformans [17])	also measured
COc1cc(C2=NN(C=O)C(c3cccc(Nc4ccnc5cc(Cl)ccc45)c3)C2)cc(OC)c1OC (stereo not given)	> 1000 µg/mL	> 1000 µg/mL	6.79 µg/mL (≈ 13.1 µM)	≥ 250 µg/mL	≥ 250 µg/mL	≥ 250 µg/mL	≥ 250 µg/mL	43.9%	26.7%	23.7%	19.7%	19.6%	5.72%	5.34%	0%	0%	0%	0%	0%	0%	inhibition of growth at 3.4 µg/mL (Cryptococcus neoformans [18]): 0%; MIC (Staphylococcus aureus [19]): > 1000 µg/mL; MIC (Staphylococcus aureus [20]): > 1000 µg/mL; MIC (Staphylococcus aureus [21]): > 1000 µg/mL; MIC (Escherichia coli): > 1000 µg/mL; MIC (Pseudomonas aeruginosa): > 1000 µg/mL; MIC (Neisseria gonorrhoeae): > 1000 µg/mL; EC50 (Plasmodium falciparum): 24.3 µg/mL (≈ 47 µM); LC50 (U-937): 17.4 µg/mL (≈ 33.7 µM); EC50 (Trypanosoma cruzi): 7.22 µg/mL (≈ 14 µM)
Cc1ccc(C(=O)/C=C/c2cccc(Nc3ccnc4cc(Cl)ccc34)c2)cc1	> 1000 µg/mL	> 1000 µg/mL	1.2 µg/mL (≈ 3.01 µM)	125 µg/mL (≈ 313 µM)	≥ 250 µg/mL	7.8 µg/mL (≈ 19.6 µM)	15.6 µg/mL (≈ 39.2 µM)	63.6%	53.1%	45.4%	39.6%	36.6%	30.6%	27.2%	100%	100%	100%	100%	93.7%	71.8%	inhibition of growth at 3.4 µg/mL (Cryptococcus neoformans [18]): 41.4%; MIC (Staphylococcus aureus [19]): > 1000 µg/mL; MIC (Staphylococcus aureus [20]): > 1000 µg/mL; MIC (Staphylococcus aureus [21]): > 1000 µg/mL; MIC (Escherichia coli): > 1000 µg/mL; MIC (Pseudomonas aeruginosa): > 1000 µg/mL; MIC (Neisseria gonorrhoeae): > 1000 µg/mL; EC50 (Plasmodium falciparum): 10.3 µg/mL (≈ 25.7 µM); LC50 (U-937): 2 µg/mL (≈ 5.01 µM); EC50 (Trypanosoma cruzi): > 1 µg/mL
